Screening results from PubChem BioAssay.
Rin1-Abl PPI inh: inhibitors of Rin1-Abl protein binding, primary screen, biochemical, TR-FRET; Tyrosine-protein kinase ABL1 (Homo sapiens) + Ras and Rab interactor 1 (Homo sapiens), …; AID 588664, 2011; inhibition, % at 7.35 µM; hit rate 0.4% among 360,000; in the data active = inhibition above about 5%, passing the limit was not always enough
Xi reactivation: activators of inactive X chromosome reactivation, primary screen, imaging, XiGFP fibroblasts, GFP high-content imaging, set 2. hit rate 0.055% among 360,000. activation, % at 7.58 µM. XiGFP mouse fibroblasts, % GFP-positive cells imaging, 3 d; cells co-treated with 5-aza-dC sensitizer; scaled so ellipticine positive control = 100%;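 active = mean normalized replicate activation at least 10% and every replicate at or above 10%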;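 also: 0% = median of on-plate neutral control wells and 100% = ellipticine 6 µM median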
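System: SV40-immortalized XiGFP fibroblast cells, line 68-5-11 / Incubation: 3-day compound exposure, then 15 min fixation at room temperature / Compound: single concentration per compound, delivered by pin transfer / Buffer or medium: DMEM plus 5-aza-dC sensitizer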
ABHD5-PLIN5 inh: ABHD5-PLIN5 interaction inhibitors, primary screen, cell lysate, split luciferase complementation, luminescence. Perilipin-5 (Homo sapiens) + 1-acylglycerol-3-phosphate O-acyltransferase ABHD5 (Homo …. AID 602281, 2012. inhibition, % at 4 µM. Split G. princeps luciferase complementation, 4 h. hit rate 0.78% among 360,000;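 active = inhibition above the mean inhibition across every tested compound plus 3 SD, cut at about 22% in these data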;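 also: 0% = DMSO only wells and the 100% control is not disclosed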
Rpn11 inh: Rpn11 (PSMD14) deubiquitinase inhibitors, primary screen, biochemical, fluorescence polarization, uHTS | 26S proteasome non-ATPase regulatory subunit 14 (Homo sapiens), O00487 | human 26S proteasome, Ub4-pepOG fluorescence polarization; 20S core pre-blocked with epoxomicin | inhibition, % at 20 µM | hit rate 0.59% among 360,000 | AID 588493, 2011;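 active = inhibition at 20 µM, scaled to each plate's controls, above about 33%, limit read from the data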
NadD inh: inhibitors of S. aureus NadD, primary screen, biochemical, colorimetric, uHTS; Nicotinate-nucleotide adenylyltransferase NadD (Staphylococcus aureus N315); purified NadD enzyme, colorimetric absorbance read-out; inhibition, % at 20 µM; hit rate 0.78% among 360,000; AID 602399, 2012; in the data active = inhibition above about 26%
Rin1 Abl conf: Rin1-Abl binding inhibitor retest, confirmation, biochemical, TR-FRET; hit rate 49% among 1,300; inhibition, % at 7.35 µM; purified proteins; shares compounds with Rin1-Abl PPI inh; in the data active = inhibition above about 6.5%
GFP quench-1: GFP fluorescence inhibitors and quenchers, artefact control for Rin1-Abl interaction inhibitor project, biochemical | shares compounds with Rin1-Abl PPI inh | inhibitors/quenchers counterscreen | inhibition, % at 6.75 µM | hit rate 8.5% among 1,300; in the data active = inhibition above about 6.5%;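 also: ABL1-eGFP fusion protein alone without its partner RIN1-SBP; 0% = protein with vehicle and 100% = wells lacking protein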
GFP quench DR: GFP fluorescence inhibitors and quenchers, dose response, artefact control for Rin1-Abl interaction inhibitor project, biochemical; shares compounds with Rin1-Abl PPI inh; GFP fluorescence interference/quenching counterscreen; AID 602182, 2012; 230 tested, under 10 active; IC50, µM;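 also: ABL1-eGFP fusion protein alone without its RIN1 binding partner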
GFP quench-2: GFP fluorescence inhibitors and quenchers, late-stage follow-up, artefact control for Rin1-Abl interaction inhibitor project, biochemical, dose response. 25 tested, under 10 active. IC50, µM. GFP fluorescence quenching counterscreen. shares compounds with Rin1-Abl PPI inh. AID 602397, 2012
* marks the source's active call; other numbers are inactive results. Rows were chosen to be rich in hits. Some 1.9% of all compounds tested hit in one or more screens of this group. Unless noted, no rule for the calls is given here.

COc1cc(/C=C2\SC(=S)N(CC(=O)O)C2=O)ccc1OC(=O)c1ccco1 was read as Rin1-Abl PPI inh -2, Xi reactivation 0, ABHD5-PLIN5 inh -17, Rpn11 inh 31 and NadD inh 4.
Screening COc1ccccc1C(=O)N=C1NC(=O)CC2C(=O)NCCN12 (stereo unspecified) returned Rin1-Abl PPI inh 8.8*, Xi reactivation 0, ABHD5-PLIN5 inh 1, Rpn11 inh -1, NadD inh 2, Rin1 Abl conf -3 and GFP quench-1 2.
For CCOC(=O)C1=C(C)N(C)C(=O)NC1c1cc2c(cc1[N+](=O)[O-])OCO2 (stereo unspecified) the results were Rin1-Abl PPI inh 8.7*, Xi reactivation 0, ABHD5-PLIN5 inh -17, Rpn11 inh -12, NadD inh -2, Rin1 Abl conf 7.4* and GFP quench-1 1.
`O=C(C[C@@H]1C[C@H]2c3cc(NC(=O)C4CCC4)ccc3O[C@H]2[C@@H](CO)O1)NCc1cccnc1` gave Xi reactivation 0.
Screening COc1ccc(NC(=O)N(C)C[C@@H]2OCCCC[C@@H](C)Oc3ccc(NS(C)(=O)=O)cc3C(=O)N([C@H](C)CO)C[C@H]2C)cc1 returned Xi reactivation 0.
CC(=O)Nc1ccc2c(c1)CC(=O)N(C)C[C@H](C)[C@@H](CN(C)C(=O)OC(C)(C)C)O2 was read as Xi reactivation 0.
Screening Cc1ccc(C2=NOC(C)(c3nnc(-c4ccncc4)o3)C2)cc1 (stereo unspecified) returned Rin1-Abl PPI inh 15*, Xi reactivation 0, ABHD5-PLIN5 inh 2, Rpn11 inh 3, NadD inh 1, Rin1 Abl conf 2 and GFP quench-1 0.
For Cc1ccccc1S(=O)(=O)N1C[C@H](O)COC[C@H]2O[C@@H](CC(=O)N3CCN(C)CC3)CC[C@@H]21 the results were Xi reactivation 0.
`NC(=O)C1CCN(C(=O)c2cnn(-c3ccccc3)c2NC(=O)c2cccc(F)c2)CC1` gave Rin1-Abl PPI inh 23*, ABHD5-PLIN5 inh -5, Rpn11 inh 1, NadD inh 0, Rin1 Abl conf 1 and GFP quench-1 1.
`Cc1ccc(NC(=O)CCCCCC2NC(=O)NC2C)cc1` (stereo unspecified) gave Rin1-Abl PPI inh 88*, ABHD5-PLIN5 inh 0, Rpn11 inh -3, NadD inh 0, Rin1 Abl conf 91*, GFP quench-1 0 and GFP quench DR >68.
Screening COC(=O)C1C(=O)C=C(Nc2ccc(F)cc2)CC1c1ccc(OC)cc1 (stereo unspecified) returned Rin1-Abl PPI inh 6.4*, Xi reactivation 0, ABHD5-PLIN5 inh -4, Rpn11 inh -1, NadD inh -1, Rin1 Abl conf -2 and GFP quench-1 0.
Screening Cc1ccc2cc(NC(=O)CC(CC(=O)O)c3ccccc3)ccc2n1 (stereo unspecified) returned Rin1-Abl PPI inh 8.6*, Xi reactivation 0, ABHD5-PLIN5 inh -1, Rpn11 inh 10, NadD inh -1, Rin1 Abl conf 1 and GFP quench-1 -1.
